Assay results of several laboratories.
Target: Rhodopsin kinase GRK7 (GRK7, Homo sapiens, UniProt Q8WTQ7)
One construct used (Q8WTQ7 1-553): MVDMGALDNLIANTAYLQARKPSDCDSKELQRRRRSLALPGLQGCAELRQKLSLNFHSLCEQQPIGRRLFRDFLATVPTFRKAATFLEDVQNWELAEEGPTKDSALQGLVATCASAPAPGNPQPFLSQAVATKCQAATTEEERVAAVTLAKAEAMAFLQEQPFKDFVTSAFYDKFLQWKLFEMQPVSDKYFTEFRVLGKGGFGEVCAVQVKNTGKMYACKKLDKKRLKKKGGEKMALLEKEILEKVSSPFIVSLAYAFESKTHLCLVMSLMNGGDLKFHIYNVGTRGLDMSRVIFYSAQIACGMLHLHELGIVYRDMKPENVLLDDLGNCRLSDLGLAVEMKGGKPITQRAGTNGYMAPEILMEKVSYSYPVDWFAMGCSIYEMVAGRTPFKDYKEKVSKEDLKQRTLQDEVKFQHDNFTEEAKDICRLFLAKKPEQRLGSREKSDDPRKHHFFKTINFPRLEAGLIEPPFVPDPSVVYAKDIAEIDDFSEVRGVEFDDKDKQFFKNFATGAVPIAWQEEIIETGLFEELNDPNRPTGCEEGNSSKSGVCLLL

| Structure (SMILES) | test | conditions | endpoint | result |
| --- | --- | --- | --- | --- |
| CS(=O)(=O)c1cc(C2(NC(=O)c3cncc4c3cnn4-c3ccc(F)cc3)CC2)ccn1 | cell-free assay, competition with immobilised ligand | 1 µM | remaining binding | 96% |
| CN1CC(Oc2cnc(C#N)cc2-c2ccn3nc(NC(=O)C4CC4)cc3c2)C1 | enzyme activity, inhibitor | 1 µM | inhibition | -8% |
| Cc1ccc(C(=O)NCc2ccsc2)cc1C#Cc1cn(C(C)C)c2ncnc(N)c12 | enzyme activity, inhibitor | 1 µM | activity vs control | 100% |
| O=C(Nc1cnn(-c2csc(C(=O)NC3COC3)c2)c1)Nc1c(F)cccc1Cl | enzyme activity, inhibitor | 5 µM | remaining activity | 94% |
| CC(C)(C)c1nc2c(s1)c1nc(N)ncc1c1ccc(NS(=O)(=O)c3c(F)cccc3F)c(F)c12 | enzyme activity, inhibitor, radiometric | 1 µM | remaining activity | 81% |
| CC(C)(O)[C@H]1CC[C@H](Nc2ccc3ncc(-c4cccc(C(F)(F)F)c4)n3n2)CC1 | enzyme activity, inhibitor | 1 µM | remaining activity | 38% |
| COc1cc2ncnc(Nc3ccc(Oc4ccccc4)c(C)c3C)c2cc1OC | enzyme activity, inhibitor | 1 µM | inhibition | 0% |
| Cc1c(NC(=O)c2cc(C(N)=O)nc3cc(F)ccc23)c(C(F)(F)F)nn1Cc1ccc(C#N)cc1 | cell-free assay, competition with immobilised ligand | 1 µM | remaining binding | 75% |
| C[C@@H]1CCN(c2nccc(-c3cnn4ncccc34)n2)C1 | binding | 1 µM | remaining binding | 82% |
| COc1cc2c(N3CCN(C(=O)Nc4ccc(OC(C)C)cc4)CC3)ncnc2cc1OCCCN1CCCCC1 | cell-free assay | 0.5 µM | remaining signal | 104% |
| CO[C@@H](C)c1c(Nc2ccc([C@H](N(C)C(=O)C3CCS(=O)(=O)CC3)C(F)(F)F)cc2)cnc2cc(Cl)nn12 | cell-free assay, competition with immobilised ligand | 1 µM | remaining binding | 100% |
| C#Cc1cccc(Nc2ncnc3cc(OCCOC)c(OCCOC)cc23)c1 | cell-free assay | 0.5 µM | remaining signal | 98.3% |
| CC1=C(C#N)C(c2ccc3c(c2)c(NC(=O)c2ccccc2C)nn3C)C(C#N)=C(C)N1 | cell-free assay, competition with immobilised ligand | 1 µM | remaining binding | 70% |
| CCN(CC)c1ccc(C2=NNC(=O)CC2C)cc1[N+](=O)[O-] (centres unmarked) | enzyme activity, inhibitor | 10 µM | remaining activity | 100% |
| CN1CCN(c2cnc3c(C4CCN(C(=O)c5ccc(OC(F)(F)F)cc5N)CC4)ncnc3c2)CC1 | cell-free assay, competition with immobilised ligand | 1 µM | remaining binding | 87% |
| CCCS(=O)(=O)Nc1ccc(F)c(C(=O)c2c[nH]c3ncc(-c4ccc(Cl)cc4)cc23)c1F | enzyme activity, inhibitor | 1 µM | inhibition | < 10% |
| Cc1ccc(C(=O)Nc2ccc(CN3CCN(C)CC3)c(C(F)(F)F)c2)cc1C#Cc1cnc2cccnn12 | enzyme activity, inhibitor | 23.5 nM | remaining activity | 94% |
